Experimental data reported in ChEMBL document CHEMBL1141164, “Design and synthesis of a series of melamine-based nitroheterocycles with activity against Trypanosomatid parasites” (J Med Chem, 2005).
“And” between values parts separate entries of the source, which are not always exact repeats. Equal values may be shown once.

Assays:
[1] = tested on: Trypanosoma brucei brucei; test: In vitro inhibitory concentration against blood stream Trypanosoma brucei brucei AT1 knockout mutant with a non functional P2 transporter incubated for 72 h at 37 degree C; format: organism-based
How it was run: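 Bloodstream T. b. brucei trypomastigotes, wild type or P2 transporter knockout (TbAT1-/-), were tested side by side. Viability was read by Alamar Blue fluorescence and IC50 values were determined.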

[2] = tested on: Trypanosoma brucei brucei; test: In vitro inhibitory concentration against blood stream Trypanosoma brucei brucei AT1 wild type incubated for 72 h at 37 degree C; format: functional, organism-based
How it was run: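 Wild-type T. b. brucei trypomastigotes, tested alongside the P2 knockout (TbAT1-/-). Alamar Blue viability assay used to derive IC50 values.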

[3] = molecular target: T1, Nucleoside transporter 2 (Trypanosoma brucei brucei) (UniProt Q9U763); test: In vitro inhibitory concentration against P2 aminopurine transporter of Trypanosoma brucei brucei 427 adenosine (0.5 uM) uptake in presence of 1 mM inosine
T1 sequence (whole entry): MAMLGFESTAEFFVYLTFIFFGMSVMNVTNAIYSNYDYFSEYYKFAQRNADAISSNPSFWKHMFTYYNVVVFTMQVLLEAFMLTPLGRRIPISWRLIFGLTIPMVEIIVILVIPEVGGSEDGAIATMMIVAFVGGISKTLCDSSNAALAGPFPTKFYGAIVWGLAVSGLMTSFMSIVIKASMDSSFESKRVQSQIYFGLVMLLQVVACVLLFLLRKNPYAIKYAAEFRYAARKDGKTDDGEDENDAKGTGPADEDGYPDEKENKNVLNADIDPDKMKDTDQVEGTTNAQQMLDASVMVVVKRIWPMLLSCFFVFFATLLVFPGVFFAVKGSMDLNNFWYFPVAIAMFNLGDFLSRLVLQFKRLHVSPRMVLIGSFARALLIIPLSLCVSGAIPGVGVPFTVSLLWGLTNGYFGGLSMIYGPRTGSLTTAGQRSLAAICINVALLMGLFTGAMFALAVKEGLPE
How it was run: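 Blood-purified T. b. brucei 427 held on ice in Carter's buffered saline. Uptake of radiolabeled adenosine fixed at 0.5 μM via P2, measured with 1 mM inosine present to block P1, by centrifugation through oil over a range of inhibitor concentrations. IC50 obtained by plotting inhibition against inhibitor concentration.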

[4] = tested on: Trypanosoma brucei rhodesiense; test: Inhibitory concentration in vitro against blood stream Trypanosoma brucei rhodesiense incubated for 72 hr at 37 degree C; format: functional, organism-based
How it was run: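 T. b. rhodesiense STIB900 trypomastigotes, a 1982 human isolate from Tanzania, grown in minimum essential medium with 2-mercaptoethanol and 15% heat-inactivated horse serum. Drug dilutions 90 to 0.123 μg/mL, 72 h at 37 °C, 5% CO2.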

L6 = test: Concentration causing cytotoxicity to 50% of L-6 rat skeletal myoblasts; format: functional, cell-based
How it was run: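 L-6 rat skeletal myoblasts run in the same Alamar Blue assay as the trypanosome screen. Serial dilutions spanning 90 to 0.123 μg/mL, 72 h at 37 °C under 5% CO2, then Alamar Blue for a further 2–4 h. Fluorescence read at ex 536/em 588 nm and expressed as % of control to give IC50.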

Leishmania donovani [5] = test: Inhibitory concentration in vitro against intracellular amastigotes of Leishmania donovani in mouse peritoneal macrophages incubated for 96 hr at […]; tox is toxic to macrophages
Trypanosoma cruzi [6] = test: In vitro inhibitory concentration against intracellular amastigotes of Trypanosoma cruzi in rat skeletal myoblasts incubated for 37 degree C for 4 days; format: functional, organism-based; details: 96 h
How it was run: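 L-6 myoblasts seeded at 2000 cells/well in RPMI 1640 with 10% FBS and 2 mM L-glutamine. After 24 h, 5000 T. cruzi Tulahuen C2C4 (LacZ) trypomastigotes added with serial drug dilution. Incubated 4 days at 37 °C in 5% CO2, then CPRG/Nonidet added.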

Trypanosoma cruzi [7] = test: In vivo percent inhibition of compound at a dose of 45 mg/kg, p.o., for 5 doses in rodent model with Trypanosoma cruzi [ND = not determined]; details: po
Trypanosoma cruzi [8] = test: In vivo activity at a dose of 45 mg/kg, p.o., for 5 doses in rodent model with Trypanosoma cruzi, measured as survival days (control 13 days); details: route oral
Trypanosoma brucei [9] = test: Inhibitory concentration against RAD51-/- mutant Trypanosoma brucei
Trypanosoma brucei [10] = test: Inhibitory concentration against wild-type (427) Trypanosoma brucei; format: functional, organism-based
Mus musculus [11] = test: In vivo antitrypanosomal activity at a dose of 4*20 mg/kg, i.p., in mice infected with Trypanosoma brucei rhodesiense STIB 900 strain; 0/4; format: functional
Trypanosoma cruzi [12] = test: In vivo activity at a dose of 15 mg/kg, i.p., for 5 doses in rodent model with Trypanosoma cruzi, measured as survival days (control 13 days); details: route intraperitoneal
Mus musculus [13] = test: In vivo antitrypanosomal activity at a dose of 4*20 mg/kg, i.p., in mice infected with Trypanosoma brucei rhodesiense STIB 900 strain, measured as survival days (control 7 days); format: functional
Mus musculus [14] = test: In vivo antitrypanosomal activity at a dose of 4*1 mg/kg, i.p., in mice infected with Trypanosoma brucei rhodesiense STIB 900 strain, measured as survival days (control 7 days); ND is not determined; format: functional
Leishmania donovani [15] = test: Inhibitory concentration in vitro against intracellular amastigotes of Leishmania donovani in mouse peritoneal macrophages incubated for 96 hr at 27 degree C
Mus musculus [16] = test: In vivo antitrypanosomal activity at a dose of 4*1 mg/kg, i.p., in mice infected with Trypanosoma brucei brucei STIB 795 strain; 2/4; format: functional
Mus musculus [17] = test: In vivo antitrypanosomal activity at a dose of 4*8 mg/kg, i.p., in mice infected with Trypanosoma brucei rhodesiense STIB 900 strain, measured as cured/infected; 4/4; format: functional
Mus musculus [18] = test: In vivo antitrypanosomal activity at a dose of 4*1 mg/kg, i.p., in mice infected with Trypanosoma brucei rhodesiense STIB 900 strain, measured as cured/infected; 0/4; format: functional
Mus musculus [19] = test: In vivo antitrypanosomal activity at a dose of 4*8 mg/kg, i.p., in mice infected with Trypanosoma brucei rhodesiense STIB 900 strain, measured as survival days (control 7 days); ND is not determined; format: functional
Mus musculus [20] = test: In vivo antitrypanosomal activity at a dose of 4*1 mg/kg, i.p., in mice infected with Trypanosoma brucei brucei STIB 795 strain, measured as survival days (control 7 days); format: functional
Trypanosoma cruzi [21] = test: In vivo activity at a dose of 50 mg/kg, i.p., for 5 doses in mice infected with Trypanosoma cruzi, measured as survival days (control 13 days); details: ip, 312 h
Trypanosoma cruzi [22] = test: as above
Mus musculus [23] = test: In vivo antitrypanosomal activity at a dose of 4*20 mg/kg, i.p., in mice infected with Trypanosoma brucei brucei STIB 795 strain, measured as survival days (control 7 days); format: functional
Mus musculus [24] = test: In vivo antitrypanosomal activity at a dose of 4*20 mg/kg, i.p., in mice infected with Trypanosoma brucei brucei STIB 795 strain; 4/4; format: functional
Mus musculus [25] = test: In vivo antitrypanosomal activity at a dose of 4*20 mg/kg, i.p., in mice infected with Trypanosoma brucei rhodesiense STIB 900 strain; 2/4; format: functional
Trypanosoma cruzi [26] = test: In vivo activity at a dose of 25 mg/kg, i.p., for 5 doses in rodent model with Trypanosoma cruzi, measured as survival days (control 13 days); details: route intraperitoneal
Mus musculus [27] = test: In vivo antitrypanosomal activity at a dose of 4*20 mg/kg, i.p., in mice infected with Trypanosoma brucei rhodesiense STIB 900 strain, measured as survival days (control 6.5 days); format: functional
Mus musculus [28] = test: In vivo antitrypanosomal activity at a dose of 4*20 mg/kg, i.p., in mice infected with Trypanosoma brucei rhodesiense STIB 900 strain; 1/4; format: functional
Mus musculus [29] = test: In vivo antitrypanosomal activity at a dose of 4*20 mg/kg, i.p., in mice infected with Trypanosoma brucei brucei STIB 795 strain; 0/4; format: functional
Mus musculus [30] = test: In vivo antitrypanosomal activity at a dose of 4*5 mg/kg, i.p., in mice infected with Trypanosoma brucei brucei STIB 795 strain, measured as survival days (control 7 days); format: functional
Mus musculus [31] = test: In vivo antitrypanosomal activity at a dose of 4*20 mg/kg, i.p., in mice infected with Trypanosoma brucei rhodesiense STIB 900 strain, measured as survival days (control 7 days); ND is not determined; format: functional
Mus musculus [32] = test: In vivo antitrypanosomal activity at a dose of 4*5 mg/kg, i.p., in mice infected with Trypanosoma brucei brucei STIB 795 strain; 4/4; format: functional
Mus musculus [33] = test: In vivo antitrypanosomal activity at a dose of 4*20 mg/kg, i.p., in mice infected with Trypanosoma brucei rhodesiense STIB 900 strain, measured as cured/infected; 0/4; format: functional

Row | SMILES | IC50 [1] [µM] | IC50 [2] [µM] | IC50 [3] [µM] | IC50 [4] [µM] | IC50 (L6) [µM] | IC50 (Leishmania donovani [5]) | IC50 (Trypanosoma cruzi [6]) [µM] | further results
1 | NNc1nc(N)nc(N)n1 | > 200 | > 200 | 11.9 | – | – | – | – | –
2 | Nc1nc(N)nc(N/N=C/c2cccs2)n1 | 170 | 89 | 4.9 | 10.2 | 78.2 | Toxic | 85.8 | –
3 | N/N=C/c1ccc([N+](=O)[O-])o1 | 13.5 | 23.5 | 404 | 2.3 | 20 | Toxic | – | –
4 | O=C(Cn1ccnc1[N+](=O)[O-])NCc1ccccc1 [BENZNIDAZOLE] | – | – | – | – | – | – | – | inhibition in vivo at 45 mg/kg (Trypanosoma cruzi [7]): 100%; Survival (Trypanosoma cruzi [8]): >30 days; IC50 (Trypanosoma brucei [9]): 114 µM; IC50 (Trypanosoma brucei [10]; Trypanosoma brucei): 116 µM
5 | Nc1nc(N)nc(N/N=C/c2cccc([N+](=O)[O-])c2)n1 | – | > 75 | – | 52.9 | – | – | 328 | –
6 | Nc1nc(N)nc(N/N=C/c2ccc([N+](=O)[O-])s2)n1 | 1.52 | 0.85 | 1.9 | 0.24 | 11.8 | Toxic | 2.6 | –
7 | N#Cc1ccc(/C=N/Nc2nc(N)nc(N)n2)o1 | – | – | – | 46.3 | – | – | 122 | –
8 | CN(C)c1nc(N/N=C/c2ccc([N+](=O)[O-])o2)nc(N(C)C)n1 | 0.3 | 0.2 | 129 | 0.003 | 18.7 | Toxic | 0.38 | Cured/Infected (Mus musculus [11]): 0; Survival (Trypanosoma cruzi [12]): 12.8 days; Survival (Mus musculus [13]): 7.25 days
9 | Nc1nc(N)nc(Nc2ccc([As]3SCC(CO)S3)cc2)n1 (stereo not given) [MELARSOPROL] | 0.12 | 0.053 | 1.2 | 0.006 | – | – | 0.006 | Survival (Mus musculus [14]): 21.25 days; IC50 (Leishmania donovani [15]): 7.8 µM; Cured/Infected (Mus musculus [16]): 2; Cured/Infected (Mus musculus [17]): 4; Cured/Infected (Mus musculus [18]): 0; Survival (Mus musculus [19]): >60 days; Survival (Mus musculus [20]): >60 days
10 | CNc1nc(N)nc(N/N=C/c2ccc([N+](=O)[O-])o2)n1 | 0.06 | 0.13 | – | 0.018 | 48.9 | – | 0.39 | inhibition in vivo at 50 mg/kg (Trypanosoma cruzi [21]): 27.8%; Survival (Trypanosoma cruzi [22]): 13 days; Survival (Mus musculus [23]): >60 days; IC50 (Trypanosoma brucei [9]): 0.07 µM; IC50 (Leishmania donovani [15]): 0.75 µM; IC50 (Trypanosoma brucei [10]): 0.08 µM; IC50 (Trypanosoma brucei [10]; Trypanosoma brucei): 0.08 µM; Cured/Infected (Mus musculus [24]): 4; Survival (Mus musculus [13]): >38.5 days; Cured/Infected (Mus musculus [25]): 2
11 | Nc1nc(N)nc(N/N=C/c2ccc([N+](=O)[O-])cc2)n1 | – | > 75 | – | 29.9 | – | – | 91.5 | –
12 | Nc1nc(N)nc(N/N=C/c2ccc([N+](=O)[O-])o2)n1 | 0.38 | 0.23 | 22.9 | 0.025 | 183 | – | 2.1 | Survival (Trypanosoma cruzi [26]): 13 days; Survival (Mus musculus [23]): >60 days; IC50 (Trypanosoma brucei [9]): 0.1 µM; IC50 (Leishmania donovani [15]): > 12.5 µM; Survival (Mus musculus [27]): 35.25 days; IC50 (Trypanosoma brucei [10]): 0.08 µM; IC50 (Trypanosoma brucei [10]; Trypanosoma brucei): 0.08 µM; Cured/Infected (Mus musculus [28]): 1; Cured/Infected (Mus musculus [24]): 4
13 | CNc1nc(NC)nc(N/N=C/c2ccc([N+](=O)[O-])o2)n1 | – | – | – | 0.01 | 44.1 | – | 0.24 | Survival (Mus musculus [23]): 5.25 days; IC50 (Leishmania donovani [15]): 3.14 µM; Cured/Infected (Mus musculus [29]): 0
14 | O=[N+]([O-])c1ccc(/C=N/O)o1 [NIFUROXIME] | 1.26 | 1.18 | 300 | 0.68 | 40 | Toxic | – | –
15 | Nc1nc(N)nc(N/N=C/c2ccco2)n1 | 29.3 | 16.5 | 15.9 | 12.9 | > 400 | Toxic | > 400 | –
16 | CC1CS(=O)(=O)CCN1/N=C/c1ccc([N+](=O)[O-])o1 (stereo not given) [NIFURTIMOX] | – | 5.6 | – | 1.5 | 68 | – | 1.5 | IC50 (Trypanosoma brucei [9]): 4.3 µM; IC50 (Leishmania donovani [15]): 68 µM; IC50 (Trypanosoma brucei [10]): 4.1 µM and 11.4 µM
17 | Nc1nc(N)nc(N/N=C/c2ccccc2[N+](=O)[O-])n1 | – | > 75 | – | 36.5 | – | – | 328 | –
18 | N=C(N)c1ccc(OCCCCCOc2ccc(C(=N)N)cc2)cc1 [PENTAMIDINE] | – | – | – | – | – | – | – | Survival (Mus musculus [30]): >60 days; Survival (Mus musculus [31]): 42.75 days; Cured/Infected (Mus musculus [32]): 4; Cured/Infected (Mus musculus [33]): 0
